# In ChEMBL document CHEMBL5236607, “Membrane-Active Cyclic Amphiphilic Peptides: Broad-Spectrum Antibacterial Activity Alone and in Combination with Antibiotics” (J Med Chem, 2022):
# Peptide text beside a SMILES is read from it.
# Tests used:
# [1] = Therapeutic index, ratio of HC50 for human RBC to MIC for methicillin resistant Staphylococcus aureus ATCC BAA-1556
# How it was run: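 Human RBCs washed in PBS pH 7.4 and mixed 1:1 with two-fold peptide dilutions (4% v/v suspension), 2 h at 37 °C. Hemoglobin in supernatant read at 567 nm against PBS (0%) and 1% Triton X-100 (100%). HC50 is the concentration giving 50% hemolysis. Index is HC50 divided by MIC against MRSA.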
# Staphylococcus aureus [2] = experiment: Synergistic antibacterial activity against methicillin resistant Staphylococcus aureus ATCC BAA-1556 incubated for 24 hrs in presence of tetracycline by checkerboard assay; format: functional
# How it was run: (§1)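 Checkerboard assay. Inoculum from an LB overnight culture at 0.5 McFarland, diluted 1/150 in MH media. […] Incubated 37 °C for 24 h. FICI = MIC combination/MIC alone summed over both agents. Triplicate.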
# Staphylococcus aureus [3] = experiment: Synergistic antibacterial activity against methicillin resistant Staphylococcus aureus ATCC BAA-1556 incubated for 24 hrs in presence of clindamycin by checkerboard assay; format: functional; how it was run: as §1
# Pseudomonas aeruginosa [4] = experiment: Synergistic antibacterial activity against Pseudomonas aeruginosa ATCC […] incubated for 24 hrs in presence of levofloxacin by checkerboard assay; format: functional
# Escherichia coli [5] = experiment: Synergistic antibacterial activity against Escherichia coli ATCC 25922 incubated for 24 hrs in presence of polymyxin B by checkerboard assay; format: functional
# How it was run: (§2)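 Checkerboard assay in MH broth. Inoculum from an LB overnight culture set to 0.5 McFarland and diluted 1/150. […] Each agent was also titrated alone. Incubation 24 h at 37 °C. FIC = combination MIC/individual MIC; FICI = sum of the FICs. Triplicate.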
# Klebsiella pneumoniae [6] = experiment: Synergistic antibacterial activity against Klebsiella pneumoniae ATCC BAA-1705 incubated for 24 hrs in presence of polymyxin B by checkerboard assay; format: functional
# Pseudomonas aeruginosa [7] = experiment: Synergistic antibacterial activity against Pseudomonas aeruginosa ATCC […] assessed as fractional inhibitory concentration incubated for 24 hrs in presence of tetracycline by checkerboard assay; format: functional
# Staphylococcus aureus [8] = experiment: Synergistic antibacterial activity against methicillin resistant Staphylococcus aureus ATCC BAA-1556 assessed as fractional inhibitory concentration index incubated for 24 hrs in presence of tetracycline by checkerboard assay; format: functional; how it was run: as §1
# Pseudomonas aeruginosa [9] = experiment: Synergistic antibacterial activity against Pseudomonas aeruginosa ATCC […] assessed as fractional inhibitory concentration index incubated for 24 hrs in presence of tetracycline by checkerboard assay; format: functional
# Escherichia coli [10] = experiment: Synergistic antibacterial activity against Escherichia coli ATCC 25922 assessed as fractional inhibitory concentration index incubated for 24 hrs in presence of tetracycline by checkerboard assay; format: functional; how it was run: as §2
# Klebsiella pneumoniae [11] = experiment: Synergistic antibacterial activity against Klebsiella pneumoniae ATCC BAA-1705 assessed as fractional inhibitory concentration index incubated for 24 hrs in presence of tobramycin by checkerboard assay; format: functional; how it was run: as §2
# Staphylococcus aureus [12] = experiment: Synergistic antibacterial activity against methicillin resistant Staphylococcus aureus ATCC BAA-1556 assessed as fractional inhibitory concentration index incubated for 24 hrs in presence of clindamycin by checkerboard assay; format: functional; how it was run: as §1
# Klebsiella pneumoniae [13] = experiment: Synergistic antibacterial activity against Klebsiella pneumoniae ATCC BAA-1705 fractional inhibitory concentration index incubated for 24 hrs in presence of clindamycin by checkerboard assay; format: functional; how it was run: as §2
# Escherichia coli [14] = experiment: Synergistic antibacterial activity against Escherichia coli ATCC 25922 fractional inhibitory concentration index incubated for 24 hrs in presence of levofloxacin by checkerboard assay; format: functional; how it was run: as §2
# Klebsiella pneumoniae [15] = experiment: Synergistic antibacterial activity against Klebsiella pneumoniae ATCC BAA-1705 fractional inhibitory concentration index incubated for 24 hrs in presence of levofloxacin by checkerboard assay; format: functional; how it was run: as §2
# Staphylococcus aureus [16] = experiment: Synergistic antibacterial activity against methicillin resistant Staphylococcus aureus ATCC BAA-1556 fractional inhibitory concentration index incubated for 24 hrs in presence of Ciprofloxacin by checkerboard assay; format: functional; how it was run: as §1
# Klebsiella pneumoniae [17] = experiment: Synergistic antibacterial activity against Klebsiella pneumoniae ATCC BAA-1705 fractional inhibitory concentration index incubated for 24 hrs in presence of Ciprofloxacin by checkerboard assay; format: functional; how it was run: as §2
# Escherichia coli [18] = experiment: Synergistic antibacterial activity against Escherichia coli ATCC 25922 fractional inhibitory concentration index incubated for 24 hrs in presence of polymyxin B by checkerboard assay; format: functional; how it was run: as §2
# Klebsiella pneumoniae [19] = experiment: Synergistic antibacterial activity against Klebsiella pneumoniae ATCC BAA-1705 fractional inhibitory concentration index incubated for 24 hrs in presence of metronidazole by checkerboard assay; format: functional
# Pseudomonas aeruginosa [20] = experiment: Synergistic antibacterial activity against Pseudomonas aeruginosa ATCC […] fractional inhibitory concentration index incubated for 24 hrs in presence of meropenem by checkerboard assay; format: functional
# Klebsiella pneumoniae [21] = experiment: Synergistic antibacterial activity against Klebsiella pneumoniae ATCC BAA-1705 assessed as fractional inhibitory concentration incubated for 24 hrs in presence of tetracycline by checkerboard assay; format: functional; how it was run: as §2
# Staphylococcus aureus [22] = experiment: Synergistic antibacterial activity against methicillin resistant Staphylococcus aureus ATCC BAA-1556 assessed as fractional inhibitory concentration incubated for 24 hrs in presence of clindamycin by checkerboard assay; format: functional; how it was run: as §1
# Klebsiella pneumoniae [23] = experiment: Synergistic antibacterial activity against Klebsiella pneumoniae ATCC BAA-1705 fractional inhibitory concentration incubated for 24 hrs in presence of clindamycin by checkerboard assay; format: functional; how it was run: as §2
# Klebsiella pneumoniae [24] = experiment: Synergistic antibacterial activity against Klebsiella pneumoniae ATCC BAA-1705 fractional inhibitory concentration incubated for 24 hrs in presence of Ciprofloxacin by checkerboard assay; format: functional; how it was run: as §2
# Escherichia coli [25] = experiment: Synergistic antibacterial activity against Escherichia coli ATCC 25922 fractional inhibitory concentration incubated for 24 hrs in presence of polymyxin B by checkerboard assay; format: functional; how it was run: as §2
# Staphylococcus aureus [26] = experiment: Synergistic antibacterial activity against methicillin resistant Staphylococcus aureus ATCC BAA-1556 fractional inhibitory concentration incubated for 24 hrs in presence of metronidazole by checkerboard assay; format: functional; how it was run: as §1
# Pseudomonas aeruginosa [27] = experiment: Synergistic antibacterial activity against Pseudomonas aeruginosa ATCC […] fractional inhibitory concentration incubated for 24 hrs in presence of metronidazole by checkerboard assay; format: functional
# Pseudomonas aeruginosa [28] = experiment: Synergistic antibacterial activity against Pseudomonas aeruginosa ATCC […] fractional inhibitory concentration incubated for 24 hrs in presence of meropenem by checkerboard assay; format: functional
# Staphylococcus aureus [29] = experiment: Synergistic antibacterial activity against methicillin resistant Staphylococcus aureus ATCC BAA-1556 fractional inhibitory concentration incubated for 24 hrs in presence of vancomycin by checkerboard assay; format: functional; how it was run: as §1
# Pseudomonas aeruginosa [30] = experiment: Synergistic antibacterial activity against Pseudomonas aeruginosa ATCC […] fractional inhibitory concentration incubated for 24 hrs in presence of vancomycin by checkerboard assay; format: functional
# Klebsiella pneumoniae [31] = experiment: Synergistic antibacterial activity against Klebsiella pneumoniae ATCC BAA-1705 fractional inhibitory concentration incubated for 24 hrs in presence of vancomycin by checkerboard assay; format: functional; how it was run: as §2
# Staphylococcus aureus [32] = experiment: Bactericidal activity against methicillin resistant Staphylococcus aureus assessed as reduction in bacterial cells at MIC after […] by time kill assay; format: functional; parameters: scale not given: the % may be the effect or the level left
# [33] = Membrano-lytic effect in bacterial inner membrane mimic DOPC/DOPG (7:3) large unilamellar vesicles assessed as calcein leakage measured upto 100 mins by multimode microplate reader assay; format: cell membranes; conditions: dose 5-50 µg/ml
# How it was run: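 Calcein (70 mM) loaded into extruded 100 nm LUVs: DOPC:DOPG 7:3 (w/w) as the bacterial mimic, DOPC/cholesterol 10:1 (w/w) as the mammalian mimic. Free dye removed by gel filtration. Liposomes at 40 μM final lipid in PBS mixed 1:1 with peptide (5–50 μg/mL). Fluorescence (ex 490/em 520 nm) read every 10 min for 100 min; Triton X-100 defines 100% release. Triplicate.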
Structure (SMILES),TI [1],MIC (Staphylococcus aureus [2]) [mg/L],MIC (Staphylococcus aureus [3]) [mg/L],MIC (Pseudomonas aeruginosa [4]) [mg/L],MIC (Escherichia coli [5]) [mg/L],MIC (Klebsiella pneumoniae [6]) [mg/L],FIC (Pseudomonas aeruginosa [7]),fractional inhibitory concentration index (FICI) (Staphylococcus aureus [8]),fractional inhibitory concentration index (FICI) (Pseudomonas aeruginosa [9]),fractional inhibitory concentration index (FICI) (Escherichia coli [10]),fractional inhibitory concentration index (FICI) (Klebsiella pneumoniae [11]),fractional inhibitory concentration index (FICI) (Staphylococcus aureus [12]),fractional inhibitory concentration index (FICI) (Klebsiella pneumoniae [13]),fractional inhibitory concentration index (FICI) (Escherichia coli [14]),fractional inhibitory concentration index (FICI) (Klebsiella pneumoniae [15]),fractional inhibitory concentration index (FICI) (Staphylococcus aureus [16]),fractional inhibitory concentration index (FICI) (Klebsiella pneumoniae [17]),fractional inhibitory concentration index (FICI) (Escherichia coli [18]),fractional inhibitory concentration index (FICI) (Klebsiella pneumoniae [19]),fractional inhibitory concentration index (FICI) (Pseudomonas aeruginosa [20]),further results
N=C(N)NCCC[C@@H]1NC(=O)[C@H](CCCNC(=N)N)NC(=O)[C@H](CCCNC(=N)N)NC(=O)[C@H](Cc2c[nH]c3ccccc23)NC(=O)[C@H](Cc2c[nH]c3ccccc23)NC(=O)[C@H](Cc2c[nH]c3ccccc23)NC(=O)[C@H](Cc2c[nH]c3ccccc23)NC(=O)[C@H](CCCNC(=N)N)NC(=O)[C@H](CCCNC(=N)N)NC1=O,85,0.0625,0.0312,0.125,0.25,0.125,0.125,0.5,0.375,0.375,0.375,0.499,0.254,0.375,0.375,0.625,0.313,0.375,0.281,0.375,FIC (Klebsiella pneumoniae [21]): 0.125; FIC (Staphylococcus aureus [22]): 0.249; FIC (Klebsiella pneumoniae [23]): 0.0039; FIC (Klebsiella pneumoniae [24]): 0.0625; FIC (Escherichia coli [25]): 0.125; FIC (Staphylococcus aureus [26]): 0.063; FIC (Pseudomonas aeruginosa [27]): 0.25; FIC (Pseudomonas aeruginosa [28]): 0.125; FIC (Staphylococcus aureus [29]): 0.5; FIC (Pseudomonas aeruginosa [30]): 0.063; FIC (Klebsiella pneumoniae [31]): 0.0625; Activity (Staphylococcus aureus [32]): 100%; Activity [33]: Dose-Dependent Effect
N=C(N)NCCC[C@@H]1NC(=O)[C@H](CCCNC(=N)N)NC(=O)[C@H](CCCNC(=N)N)NC(=O)[C@H](CCCNC(=N)N)NC(=O)[C@H](Cc2c[nH]c3ccccc23)NC(=O)[C@H](Cc2c[nH]c3ccccc23)NC(=O)[C@H](Cc2c[nH]c3ccccc23)NC(=O)[C@H](Cc2c[nH]c3ccccc23)NC(=O)[C@H](CCCNC(=N)N)NC(=O)[C@H](CCCNC(=N)N)NC1=O (cyclo(RRRRRRWWWW)),33.1,0.0625,0.031,0.125,0.125,0.031,0.25,0.5,0.5,0.313,0.5,0.498,0.266,0.375,0.375,0.75,0.313,0.313,0.313,0.5,FIC (Klebsiella pneumoniae [21]): 0.125; FIC (Staphylococcus aureus [22]): 0.248; FIC (Klebsiella pneumoniae [23]): 0.016; FIC (Klebsiella pneumoniae [24]): 0.0625; FIC (Escherichia coli [25]): 0.063; FIC (Staphylococcus aureus [26]): 0.063; FIC (Pseudomonas aeruginosa [27]): 0.125; FIC (Pseudomonas aeruginosa [28]): 0.25; FIC (Staphylococcus aureus [29]): 0.25; FIC (Pseudomonas aeruginosa [30]): 0.0313; FIC (Klebsiella pneumoniae [31]): 0.0625
